Source: ChEMBL document CHEMBL5724801, “EUbOPEN Chemogenomics Library - Multiplex” (2024)
Where “and” joins values, the source holds several entries; their conditions need not be identical. Identical values can stand only once.

Tests used:
Fibroblast = experiment: Multiplex assay against human fibroblast; type: toxicity, cell-based
How it was run: (§1)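 At seeding, live cells were stained with Hoechst33342, BioTracker Green Microtubule Cytoskeleton Dye, MitoTracker Red and Annexin V Alexa Fluor 680. After compound addition they were imaged on a CQ1 microscope at 37°C and 5% CO2, and CellPathfinder machine-learning gating sorted them into Hoechst high-intensity objects or normal cells, with normal cells further split into healthy, pyknosed or fragmented nuclei and pyknosed cells into mitotic or apoptotic. Tubulin, mitochondrial-mass and membrane-permeability phenotypes are given as per cents of cells with healthy nuclei.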

HEK-293T = experiment: Multiplex assay against HEK293T; type: toxicity, cell-based; conditions: human; how it was run: as §1
[1] = 24 h, 1 µM, compound concentration 1 uM
[2] = 24 h, 10 µM, compound concentration 10 uM
[3] = 48 h, 1 µM, compound concentration 1 uM
[4] = 48 h, 10 µM, compound concentration 10 uM
[5] = 12 h, 1 µM, compound concentration 1 uM
[6] = 12 h, 10 µM, compound concentration 10 uM

O=C(O)C(F)(F)F.O=C1NC(=O)/C(=C/c2c[nH]c(=O)c(-c3ccc(N4CCNCC4)nc3)c2)S1
Population Membrane Permeable-Phenotype (%) (Fibroblast; [1]): 4.39% and 3.97% | Population Mitochondria Different-Phenotype (%) (Fibroblast; [1]): 4.39% and 9.27% | Population Mitotic Cells (%) (Fibroblast; [1]): 89.58% and 82.14% | Population Normal (%) (Fibroblast; [1]): 100% | Population Pyknosed Nuclei (%) (Fibroblast; [1]): 25.95% and 14.51% | Population Tubulin-Different-Phenotype (%) (Fibroblast; [1]): 10.53% and 16.56% | Total Cell Count (Fibroblast; [1]): 185 and 193 | Population Apoptotic (%) (Fibroblast; [2]): 24.24% and 20.59% | Population Fragmented Nuclei (%) (Fibroblast; [2]): 13.83% and 5.22% | Population Healthy Nuclei (%) (Fibroblast; [2]): 68.62% and 80% | Population Hoechst High Intensity Objects (%) (Fibroblast; [2]): 0% | Population Membrane Permeable-Phenotype (%) (Fibroblast; [2]): 3.88% and 1.09% | Population Mitochondria Different-Phenotype (%) (Fibroblast; [2]): 4.65% and 6.52% | Population Mitotic Cells (%) (Fibroblast; [2]): 75.76% and 79.41% | Population Normal (%) (Fibroblast; [2]): 100% | Population Pyknosed Nuclei (%) (Fibroblast; [2]): 17.55% and 14.78% | Population Tubulin-Different-Phenotype (%) (Fibroblast; [2]): 10.85% and 20.11% | Total Cell Count (Fibroblast; [2]): 188 and 230 | Population Apoptotic (%) (Fibroblast; [3]): 26.32% and 27.27% | Population Fragmented Nuclei (%) (Fibroblast; [3]): 10.5% and 6.53% | Population Healthy Nuclei (%) (Fibroblast; [3]): 81.51% and 87.94% | Population Hoechst High Intensity Objects (%) (Fibroblast; [3]): 0% | Population Membrane Permeable-Phenotype (%) (Fibroblast; [3]): 1.03% and 1.71% | Population Mitochondria Different-Phenotype (%) (Fibroblast; [3]): 8.76% and 5.71% | Population Mitotic Cells (%) (Fibroblast; [3]): 73.68% and 72.73% | Population Normal (%) (Fibroblast; [3]): 100% | Population Pyknosed Nuclei (%) (Fibroblast; [3]): 7.98% and 5.53% | Population Tubulin-Different-Phenotype (%) (Fibroblast; [3]): 6.7% and 18.86% | Total Cell Count (Fibroblast; [3]): 238 and 199 | Population Apoptotic (%) (Fibroblast; [4]): 50% and 55.56% | Population Fragmented Nuclei (%) (Fibroblast; [4]): 7.94% and 3.6% | Population Healthy Nuclei (%) (Fibroblast; [4]): 88.89% and 92.34% | Population Hoechst High Intensity Objects (%) (Fibroblast; [4]): 0% | Population Membrane Permeable-Phenotype (%) (Fibroblast; [4]): 1.19% and 1.46% | Population Mitotic Cells (%) (Fibroblast; [4]): 50% and 44.44% | Population Normal (%) (Fibroblast; [4]): 100% | Population Pyknosed Nuclei (%) (Fibroblast; [4]): 3.17% and 4.05% | Total Cell Count (Fibroblast; [4]): 189 and 222 | Population Apoptotic (%) (HEK-293T; [5]): 11.41% and 11.65% | Population Fragmented Nuclei (%) (HEK-293T; [5]): 1.85% and 6.98% | Population Hoechst High Intensity Objects (%) (HEK-293T; [5]): 0% | Population Mitotic Cells (%) (HEK-293T; [5]): 88.59% and 88.35% | Population Normal (%) (HEK-293T; [5]): 100% | Population Pyknosed Nuclei (%) (HEK-293T; [5]): 39.31% and 79.84% | Total Cell Count (HEK-293T; [5]): 379 and 129 | Population Apoptotic (%) (HEK-293T; [6]): 6.85% and 12.69% | Population Fragmented Nuclei (%) (HEK-293T; [6]): 2.2% and 4.57% | Population Healthy Nuclei (%) (HEK-293T; [6]): 57.69% and 27.41% | Population Hoechst High Intensity Objects (%) (HEK-293T; [6]): 0.27% and 0% | Population Membrane Permeable-Phenotype (%) (HEK-293T; [6]): 0.95% and 0% | Population Mitotic Cells (%) (HEK-293T; [6]): 93.15% and 87.31% | Population Normal (%) (HEK-293T; [6]): 99.73% and 100% | Population Pyknosed Nuclei (%) (HEK-293T; [6]): 40.11% and 68.02% | Total Cell Count (HEK-293T; [6]): 365 and 197 | Population Apoptotic (%) (HEK-293T; [1]): 17.05% and 22.22% | Population Fragmented Nuclei (%) (HEK-293T; [1]): 1.89% and 2.88% | Population Healthy Nuclei (%) (HEK-293T; [1]): 75.95% and 25.9% | Population Hoechst High Intensity Objects (%) (HEK-293T; [1]): 0.17% and 0% | Population Membrane Permeable-Phenotype (%) (HEK-293T; [1]): 1.13% and 0% | Population Mitochondria Different-Phenotype (%) (HEK-293T; [1]): 18.1% and 11.11% | Population Mitotic Cells (%) (HEK-293T; [1]): 82.95% and 77.78% | Population Normal (%) (HEK-293T; [1]): 99.83% and 100% | Population Apoptotic (%) (HEK-293T; [2]): 8.74% and 7.63% | Population Fragmented Nuclei (%) (HEK-293T; [2]): 1.47% and 3.95% | Population Healthy Nuclei (%) (HEK-293T; [2]): 81.67% and 49.41% | Population Hoechst High Intensity Objects (%) (HEK-293T; [2]): 0.16% and 0.39% | Population Membrane Permeable-Phenotype (%) (HEK-293T; [2]): 1% and 0.8% | Population Mitochondria Different-Phenotype (%) (HEK-293T; [2]): 11.22% and 10.4% | Population Mitotic Cells (%) (HEK-293T; [2]): 91.26% and 92.37% | Population Normal (%) (HEK-293T; [2]): 99.84% and 99.61% | Population Pyknosed Nuclei (%) (HEK-293T; [2]): 16.86% and 46.64% | Population Tubulin-Different-Phenotype (%) (HEK-293T; [2]): 10.02% and 1.6% | Total Cell Count (HEK-293T; [2]): 612 and 254 | Population Apoptotic (%) (HEK-293T; [3]): 6.45% and 15.87% | Population Fragmented Nuclei (%) (HEK-293T; [3]): 2.67% and 3.98% | Population Healthy Nuclei (%) (HEK-293T; [3]): 86.14% and 60.23% | Population Hoechst High Intensity Objects (%) (HEK-293T; [3]): 0.07% and 0% | Population Membrane Permeable-Phenotype (%) (HEK-293T; [3]): 4.02% and 0.94% | Population Mitochondria Different-Phenotype (%) (HEK-293T; [3]): 12.07% and 19.81% | Population Mitotic Cells (%) (HEK-293T; [3]): 93.55% and 84.13% | Population Normal (%) (HEK-293T; [3]): 99.93% and 100% | Population Apoptotic (%) (HEK-293T; [4]): 7.41% and 20.63% | Population Fragmented Nuclei (%) (HEK-293T; [4]): 4.01% and 2.52% | Population Healthy Nuclei (%) (HEK-293T; [4]): 88.47% and 81.61% | Population Hoechst High Intensity Objects (%) (HEK-293T; [4]): 0% and 0.5% | Population Membrane Permeable-Phenotype (%) (HEK-293T; [4]): 6.36% and 2.78% | Population Mitochondria Different-Phenotype (%) (HEK-293T; [4]): 6.55% and 12.04% | Population Mitotic Cells (%) (HEK-293T; [4]): 92.59% and 79.37% | Population Normal (%) (HEK-293T; [4]): 100% and 99.5% | Population Pyknosed Nuclei (%) (HEK-293T; [4]): 7.52% and 15.87%
